Measurements as given in article PMC3139720 (Proteins, 2011).
Values joined by “and” are separate entries in the source; they are usually repeats but may differ in a detail not shown here. Identical values can stand only once. Like-named read-outs stand apart in the source and are kept apart here. Marks after values point to notes of the source that are not given here.

Assays:
[1] = reaction of ABD with L-GSH; for Ea/R: Arrhenius fit
[2] = Practical properties of thiol-reactive probes; format: physicochemical; conditions: data not shown
physchem = conditions: apparent pKa of L-GSH
[3] = fQCR: ABD labeling of a single buried cysteine over a temperature gradient; format: physicochemical
Procedure, shortened: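 Purified single-buried-cysteine variant at 5-10 μM in 25 mM potassium phosphate, 100 mM KCl, pH 7, with TCEP. Final ABD at least 10-fold over protein. Parallel reactions run across a gradient thermocycler and quenched after fixed Δt by rapid cooling or acid. Fluorescence relative to RFUmax (400-2000 μM ABD) gives fractional labeling. Probe-concentration slices test EX2. ΔCp fixed at 3.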

[4] = Thermal unfolding monitored by circular dichroism at 222 nm; format: physicochemical; conditions: pH 7, CD signal at 222 nm, fit of Eq. 1
Procedure, shortened: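 His-tagged variants, Ni-affinity purified and buffer-exchanged. Protein at 3 μM in 25 mM potassium phosphate, 100 mM KCl, pH 7. CD signal at 222 nm recorded as a function of temperature. Apparent Tm obtained by fitting Eq. 1.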

[5] = fQCR ligand binding: RBP.A188C in absence and presence of D-ribose; conditions: for Δ^apoGU: absence of ligand; for Tm / ΔHm: free energy profile; for Kd: ligand ribose, from ΔΔGU (Eq. 17)
Procedure, shortened: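 RBP.A188C at 5 μM with 400 μM ABD and 50 μM TCEP (final) in 25 mM potassium phosphate, 100 mM KCl, pH 7, without or with 20 μM ligand. Samples incubated 10 min across a gradient thermocycler, then fluorescence read at 30°C (ex 405, em 465 nm). Fractional labeling converted to free-energy profiles. KD derived versus temperature and free ligand concentration via Eq. 17.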

[6] = Δt 300 s, [ABD] 500 μM, PHERAstar FS microplate reader (Fig. 7)
[7] = absence of ribose (Fig. 6B inset)
[8] = presence of 20 μM ribose (Fig. 6B inset)

NS(=O)(=O)c1ccc(F)c2nonc12 [ABD, 4-(aminosulfonyl)-7-fluoro-2,1,3-benzoxadiazole]
lnA, average value and standard error ([1]; over pH 6-8.5): 27.3 ± 0.3 | Ea/R ([1]; pH 6 (by order of symbols)): -9300 ± 200 K | Ea/R ([1]; pH 7 (by order of symbols)): -8300 ± 200 K | Ea/R ([1]; pH 8 (by order of symbols)): -7800 ± 200 K | Ea/R ([1]; pH 8.5 (by order of symbols)): -7400 ± 200 K

CCN(CC)c1ccc2c(C)c(-c3ccc(N4C(=O)C=CC4=O)cc3)c(=O)oc2c1 [CPM, N-[4-(7-diethylamino-4-methyl-3-coumarinyl)phenyl]maleimide]
solubility [2]: limited | spontaneous hydrolysis [2]: high rate of spontaneous hydrolysis that is strongly temperature dependent

N[C@@H](CCC(=O)N[C@@H](CS)C(=O)NCC(=O)O)C(=O)O [L-GSH, reduced glutathione]
pKa (physchem): 8.03 ± 0.01

B1: RBP.L61C: E. coli ribose-binding protein variant engineered to contain a single, buried cysteine (L61C), C-terminal … tag (protein, UniProt P02925 26-296, looked up, variant L61C)
Ribose import binding protein …: KDTIALVVSTLNNPFFVSLKDGAQKEADKLGYNLVVLDSQNNPAKELANVQDLTVRGTKICLINPTDSDAVGNAVKMANQANIPVITLDRQATKGEVVSHIASDNVLGGKIAGDYIAKKAGEGAKVIELQGIAGTSAARERGEGFQQAVAAHKFNVLASQPADFDRIKGLNVMQNLLTAHPDVQAVFAQNDEMALGALRALQTAGKSDVMVVGFDGTPDGEKAVNDGKLAATIAQLPDQIGAKGVETADKVLKGEKVQAKYPVDLKLVVKQ
modifications: C-terminal … tag
Tm ([3]; summary line, quantified graphically): 53 ± 1 ^c °C | ~kclose at Tm ([3]; Δt 300 s, [ABD] 100 μM): < 2 × 10^-2 ^e s^-1 | ~kclose at Tm ([3]; Δt 300 s, [ABD] 200 μM): < 2 × 10^-2 ^e s^-1 | ~kclose at Tm ([3]; Δt 300 s, [ABD] 400 μM): < 2 × 10^-2 ^e s^-1 | Tm ([3]; Δt 300 s, [ABD] 400 μM, quantified graphically (non-EX2)): 53 ± 1 ^c °C | ~kclose at Tm ([3]; Δt 300 s, [ABD] 600 μM): < 2 × 10^-2 ^e s^-1 | Tm ([3]; Δt 300 s, [ABD] 600 μM, quantified graphically (non-EX2)): 53 ± 1 ^c °C | ~kclose at Tm ([3]; Δt 300 s, [ABD] 800 μM): < 2 × 10^-2 ^e s^-1 | Tm ([3]; Δt 300 s, [ABD] 800 μM, quantified graphically (non-EX2)): 53 ± 1 ^c °C | ~kclose at Tm ([3]; Δt 300 s, [ABD] 1200 μM): < 2 × 10^-2 ^e s^-1 | Tm ([3]; Δt 300 s, [ABD] 1200 μM, quantified graphically (non-EX2)): 53 ± 1 ^c °C | apparent Tm [4]: 53 ± 1 °C

B2: RBP.A188C: E. coli ribose-binding protein variant engineered to contain a single, buried cysteine (A188C), C-terminal … tag (protein, UniProt P02925 26-296, looked up, variant A188C)
Ribose import binding protein …: KDTIALVVSTLNNPFFVSLKDGAQKEADKLGYNLVVLDSQNNPAKELANVQDLTVRGTKILLINPTDSDAVGNAVKMANQANIPVITLDRQATKGEVVSHIASDNVLGGKIAGDYIAKKAGEGAKVIELQGIAGTSAARERGEGFQQAVAAHKFNVLASQPADFDRIKGLNVMQNLLTAHPDVQAVFCQNDEMALGALRALQTAGKSDVMVVGFDGTPDGEKAVNDGKLAATIAQLPDQIGAKGVETADKVLKGEKVQAKYPVDLKLVVKQ
modifications: C-terminal … tag
Ea/R ([3]; average value): -8140 ^a K | Tm ([3]; Δt 300 s, [ABD] 200 μM): 56 ± 1 °C | Ea/R ([3]; Δt 300 s, [ABD] 200 μM, pH 7): -8163 ± 6 K | Ea/R ([3]; Δt 300 s, [ABD] 400 μM, pH 7): -8110 ± 14 K | Tm [3, 6]: 56 ± 1 ^f °C | ΔHm [3, 6]: 123 ± 16 ^f kcal/mol and 112 ± 5 ^f kcal/mol | ΔHm ([3]; Δt 300 s, [ABD] 800 μM, ΔCp fixed at 3): 121 ± 4 kcal/mol | ~kclose at Tm ([3]; Δt 300 s, [ABD] 1600 μM): ~0.04 s⁻¹ | ΔHm ([3]; Δt 300 s, [ABD] 1600 μM, ΔCp fixed at 3): 117 ± 8 kcal/mol | Tm ([3]; Δt 600 s, [ABD] 200 μM): 56 ± 1 °C | Tm ([3]; Δt 600 s, [ABD] 400 μM): 56 ± 1 °C | ΔHm ([3]; Δt 600 s, [ABD] 800 μM, ΔCp fixed at 3): 128 ± 3 kcal/mol | Tm ([3]; Δt 600 s, [ABD] 1200 μM): 58 ± 1 °C | ~kclose at Tm ([3]; Δt 600 s, [ABD] 1200 μM): ~0.04 s⁻¹ | ΔHm ([3]; Δt 600 s, [ABD] 1200 μM, ΔCp fixed at 3): 125 ± 5 kcal/mol | Tm ([3]; Δt 600 s, [ABD] 1600 μM): 58 ± 1 °C | ~kclose at Tm ([3]; Δt 600 s, [ABD] 1600 μM): ~0.04 s⁻¹ | ΔHm ([3]; Δt 600 s, [ABD] 1600 μM, ΔCp fixed at 3): 121 ± 4 kcal/mol | apparent Tm [4]: 56 ± 1 °C | Δ^apoGU ([5]; 46 °C): 15.5 kJ/mol | Δ^apoGU ([5]; 48 °C): 12.6 kJ/mol | Δ^apoGU ([5]; 50 °C): 9.62 kJ/mol | Δ^apoGU ([5]; 52 °C): 6.69 kJ/mol | Δ^apoGU ([5]; 54 °C): 3.8 kJ/mol | Δ^apoGU ([5]; 56 °C): 0.42 kJ/mol | Tm [5, 7]: 57 ± 1 °C | ΔHm [5, 7]: 577 ± 4.2 kJ/mol | Tm [5, 8]: 59 ± 1 °C | ΔHm [5, 8]: 669 ± 33 kJ/mol | Kd ([5]; 46 °C): 1.2 µM | Kd ([5]; 48 °C): 1.4 µM | Kd ([5]; 50 °C): 1.7 µM | Kd ([5]; 52 °C): 2 µM | Kd ([5]; 54 °C): 2.3 µM | Kd ([5]; 56 °C): 2.7 µM
